Assay results reported in ChEMBL document CHEMBL1133445, “Nonpeptide alpha(v)beta(3) antagonists. 1. Transformation of a potent, integrin-selective alpha(IIb)beta(3) antagonist into a potent alpha(v)beta(3) antagonist” (J Med Chem, 2000).

Columns and labels:
Homo sapiens = organism: Homo sapiens; assay: In vitro inhibition of the rate of ADP-stimulated human gel-filtered platelet aggregation (PLAGGIN); format: functional
In short: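 Gel-filtered human platelets at 2×10^8/mL with 0.1 mg/mL human fibrinogen and 1 mM CaCl2. Light-transmittance aggregometry at 37 °C, with aggregation started by 10 μM ADP in the presence of test compound or vehicle.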

Integrin alpha-V/beta-3 [1] = target: T1, Integrin alpha-V/beta-3 (Homo sapiens, UniProt P05106+P06756); assay: Displacement of [125I]nonpeptide ligand (compound 7) from purified human recombinant alphaV-beta3; format: protein-complex assay
T1 sequence (P05106 27-788 limits assumed): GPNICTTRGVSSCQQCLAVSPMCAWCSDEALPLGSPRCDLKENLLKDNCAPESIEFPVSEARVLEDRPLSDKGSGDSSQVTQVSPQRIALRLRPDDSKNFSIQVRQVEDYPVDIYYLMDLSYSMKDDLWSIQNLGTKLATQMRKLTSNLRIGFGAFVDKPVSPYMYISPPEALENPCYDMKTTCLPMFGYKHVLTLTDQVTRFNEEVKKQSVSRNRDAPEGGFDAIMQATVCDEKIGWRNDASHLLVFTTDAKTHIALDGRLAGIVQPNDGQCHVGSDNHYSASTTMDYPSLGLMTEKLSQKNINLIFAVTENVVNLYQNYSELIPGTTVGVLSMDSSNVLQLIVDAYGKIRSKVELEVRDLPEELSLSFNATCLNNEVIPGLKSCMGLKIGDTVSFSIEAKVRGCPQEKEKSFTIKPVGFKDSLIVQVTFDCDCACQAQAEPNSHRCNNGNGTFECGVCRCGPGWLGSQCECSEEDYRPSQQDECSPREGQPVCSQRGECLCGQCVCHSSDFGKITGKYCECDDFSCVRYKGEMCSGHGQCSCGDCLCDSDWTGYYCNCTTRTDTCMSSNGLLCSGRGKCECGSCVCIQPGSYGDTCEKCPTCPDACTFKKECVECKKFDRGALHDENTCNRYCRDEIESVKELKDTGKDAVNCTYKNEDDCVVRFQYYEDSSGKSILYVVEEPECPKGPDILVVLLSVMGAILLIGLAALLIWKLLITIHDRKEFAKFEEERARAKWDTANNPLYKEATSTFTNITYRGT
T1 sequence (P06756 31-889 limits assumed): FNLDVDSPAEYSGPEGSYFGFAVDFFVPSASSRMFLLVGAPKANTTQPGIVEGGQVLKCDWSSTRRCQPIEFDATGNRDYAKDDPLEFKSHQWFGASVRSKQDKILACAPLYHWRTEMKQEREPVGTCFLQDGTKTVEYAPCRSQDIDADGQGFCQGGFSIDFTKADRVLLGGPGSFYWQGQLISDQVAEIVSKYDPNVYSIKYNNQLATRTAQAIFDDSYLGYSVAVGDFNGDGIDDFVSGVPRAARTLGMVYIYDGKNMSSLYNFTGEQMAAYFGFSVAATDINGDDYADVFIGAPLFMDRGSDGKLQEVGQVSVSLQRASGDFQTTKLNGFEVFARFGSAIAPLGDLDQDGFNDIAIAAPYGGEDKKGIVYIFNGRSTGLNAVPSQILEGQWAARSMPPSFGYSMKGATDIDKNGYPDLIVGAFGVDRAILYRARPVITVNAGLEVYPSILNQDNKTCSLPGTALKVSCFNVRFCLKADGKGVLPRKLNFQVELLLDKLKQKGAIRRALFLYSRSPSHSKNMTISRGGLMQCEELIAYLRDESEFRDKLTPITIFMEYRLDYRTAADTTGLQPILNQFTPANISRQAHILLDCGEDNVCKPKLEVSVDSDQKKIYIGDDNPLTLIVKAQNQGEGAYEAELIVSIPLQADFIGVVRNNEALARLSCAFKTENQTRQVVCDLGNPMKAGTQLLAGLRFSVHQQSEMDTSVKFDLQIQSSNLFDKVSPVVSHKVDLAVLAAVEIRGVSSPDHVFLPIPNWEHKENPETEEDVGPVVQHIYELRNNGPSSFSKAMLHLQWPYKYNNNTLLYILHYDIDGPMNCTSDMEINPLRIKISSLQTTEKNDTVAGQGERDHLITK
T1 sequence (P06756 891-1048 limits assumed): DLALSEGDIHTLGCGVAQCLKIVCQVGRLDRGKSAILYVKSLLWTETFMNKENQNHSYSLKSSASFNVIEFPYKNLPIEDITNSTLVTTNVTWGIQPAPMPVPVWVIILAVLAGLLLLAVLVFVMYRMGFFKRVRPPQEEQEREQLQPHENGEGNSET
In short: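 αvβ3 purified from 293 cells overexpressing human recombinant receptor, captured on wheatgerm agglutinin scintillation proximity beads. Incubated with ~40 pM final 125I-labeled nonpeptide ligand in HEPES pH 7.5 binding buffer with Ca2+/Mg2+, overnight at 4 °C with rocking. Nonspecific binding with 1 μM final cold ligand. Counted by scintillation; IC50 derived. Error given as SD.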

Integrin alpha-V/beta-3 [2] = target: T1, Integrin alpha-V/beta-3; assay: Displacement of [125I]echistatin from human recombinant alpha-v beta-3 receptor; format: protein-complex assay
In short: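 Cell extracts of HEK 293 stably transfected with human αvβ3 (~10 × 10^6 receptors/cell) incubated with 30 pM 125I-echistatin in Tris-HCl pH 7.8 buffer with NaCl, Ca/Mg and 0.1% BSA. Nonspecific binding with 1 μM unlabeled echistatin. Bound ligand separated by filtration on poly(ethylenimine)-soaked filters and gamma-counted. Error given as SD.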

Rattus norvegicus [3] = organism: Rattus norvegicus; assay: In vitro inhibition of rat osteoclast-mediated bone resorption (BONE RES)
Rattus norvegicus [4] = assay: Inhibition of the increase of serum calcium levels in a dose-dependent fashion after subcutaneous infusion for 6 hr to TPTX rats at doses 0.20, 0.67, and 2 mg/kg/h; format: organism-based; parameters: route subcutaneous
In short: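 Rats thyroparathyroidectomized and kept on a low-calcium diet; those with serum Ca < 8 mg/dL used. On day 3, anesthetized rats got subcutaneous infusion of vehicle or compound. Bovine PTH(1–34) at 0.03 nmol/h by osmotic minipump started 30 min later. Serum calcium measured at baseline and at the 4–6 h endpoint. Plasma drug levels measured by the echistatin binding bioassay.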

[5] = Half-life following a 1 mg/kg iv bolus dose to male rats (n=4); format: ADME, organism-based; parameters: dose 1 mg/kg, route intravenous; conditions: rat, in vivo
Integrin alpha-V/beta-3 [6] = target: T1, Integrin alpha-V/beta-3; assay: Dissociation constant of radiolabeled compound binding to alpha-v-beta-3; format: protein-complex assay

SMILES	IC50 (Homo sapiens)	IC50 (Integrin alpha-V/beta-3 [1])	IC50 (Integrin alpha-V/beta-3 [2])	IC50 (Rattus norvegicus [3])	IC50 (Rattus norvegicus [4])	half-life [5]	Kd (Integrin alpha-V/beta-3 [6])
O=C(NC[C@H](NS(=O)(=O)c1ccccc1)C(=O)O)c1ccc(CCc2ccc3c(n2)NCCC3)cc1	260 nM	0.07 nM	0.3 nM	3 nM	200 nM	< 30 min	–
Nc1cccc(CCc2ccc(C(=O)NC[C@H](NS(=O)(=O)c3ccc(I)cc3)C(=O)O)cc2)n1	1600 nM	0.08 nM	0.1 nM	–	–	–	0.06 nM

The next molecules have a lower IC50 (Homo sapiens) than those just listed; values first:

IC50 (Homo sapiens)	IC50 (Integrin alpha-V/beta-3 [1])	IC50 (Integrin alpha-V/beta-3 [2])	IC50 (Rattus norvegicus [3])	IC50 (Rattus norvegicus [4])	half-life [5]	Kd (Integrin alpha-V/beta-3 [6])	SMILES
44 nM	0.93 nM	0.7 nM	46 nM	–	–	–	O=C(NC[C@H](NS(=O)(=O)c1ccccc1)C(=O)O)c1ccc(OCCNC2=NCCCN2)cc1
140 nM	0.44 nM	0.4 nM	8 nM	–	–	–	Nc1cccc(CCc2ccc(C(=O)NC[C@H](NS(=O)(=O)c3ccccc3)C(=O)O)cc2)n1
17 nM	10.7 nM	1.8 nM	300 nM	–	–	–	N=C(N)NCCOc1ccc(C(=O)NC[C@H](NS(=O)(=O)c2ccccc2)C(=O)O)cc1
10 nM	> 1000 nM	> 1000 nM	–	–	–	–	O=C(NC[C@H](NS(=O)(=O)c1ccccc1)C(=O)O)c1ccc(OCCC2CCNCC2)cc1
